The source made the active and inactive calls. No cut-off for these calls is given here.
What was measured:
Mus musculus [1] = experiment: Antitumor activity against mouse EAC allografted in CF1 mouse assessed as tumor growth inhibition at 20 mg/kg, ip qd for 7 days (reference value: 0%); assay type: functional; settings: 168 h, route intraperitoneal
Mus musculus [2] = experiment: Antiinflammatory activity in CF1 mouse assessed as increase in foot weight at 20 mg/kg, ip administered 3 hrs and 30 mins prior to carrageenan-challenge measured after 3 hrs (reference value: 97 +/- 10 mg); assay type: functional; settings: route intraperitoneal
Mus musculus [3] = experiment: Antiinflammatory activity in CF1 mouse assessed as inhibition of carrageenan-induced paw edema at 20 mg/kg, ip administered 3 hrs and 30 mins prior to carrageenan-challenge measured after 3 hrs (reference value: 0%); assay type: functional; settings: route intraperitoneal
Mus musculus [4] = experiment: Antitumor activity against mouse P388 cells allografted in DBA/2 mouse assessed as tumor growth inhibition at 20 mg/kg, ip qd for 2 weeks (reference value: 100%); assay type: functional; settings: route intraperitoneal
Procedure, shortened: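 DBA/2 male mice (20 g) implanted with 10^6 P-388 cells on day 0, then dosed ip at 20 mg/kg/day for 2 weeks. T/C computed by the NIH protocol; T/C ≥120 counted as significant. 5-Fluorouracil served as internal standard.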

Mus musculus [5] = experiment: Antitumor activity against mouse EAC allografted in CF1 mouse assessed as ascrit fluid volume at 20 mg/kg, ip qd for 7 days (reference value: 6.63 +/- 1.24 mL); assay type: functional; settings: route intraperitoneal
Mus musculus [6] = experiment: Antitumor activity against mouse P388 cells allografted in DBA/2 mouse assessed as host survival on day 7 at 20 mg/kg, ip qd for 2 weeks; assay type: functional; settings: route intraperitoneal
Procedure, shortened: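 P388 leukemia in male DBA/2 mice (20 g): 10⁶ cells implanted on day 0. Compounds were given ip at 20 (mg/kg)/day for 2 weeks. Survival was expressed as T/C by the NIH protocol; T/C > 120 counted as significant. 5-Fluorouracil was the internal standard.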

Mus musculus [7] = species on record: Mus musculus; experiment: Toxicity in CF1 mouse; assay type: organism-based; settings: in vivo
Mus musculus [8] = experiment: Antitumor activity against mouse EAC allografted in CF1 mouse assessed as host survival on day 7 at 20 mg/kg, ip qd for 7 days; assay type: functional, organism-based; design: dose 20 mg/kg
Mus musculus [9] = experiment: Antiinflammatory activity in CF1 mouse assessed as increase in foot weight at 10 mg/kg, ip administered 3 hrs and 30 mins prior to carrageenan-challenge measured after 3 hrs (reference value: 97 +/- 10 mg); assay type: functional; settings: route intraperitoneal
Mus musculus [10] = experiment: Antiinflammatory activity in CF1 mouse assessed as inhibition of carrageenan-induced paw edema at 10 mg/kg, ip administered 3 hrs and 30 mins prior to carrageenan-challenge measured after 3 hrs (reference value: 0%); assay type: functional; settings: route intraperitoneal
Mus musculus [11] = experiment: Analgesic activity in CF1 mouse assessed as inhibition of acetic acid-induced pain measured for 10 mins at 5 mg/kg,ip administration 5 mins prior to test by […]; assay type: functional, organism-based; design: dose 5 mg/kg
Mus musculus [12] = experiment: Immunosuppressive activity in mouse splenic lymphocytes isolated from 25 mg/kg, ip on days 2,3 and 4 treated CF1 mouse assessed as reduction in sheep red blood cell antigen-induced plaque-forming response (reference value: 100%); design: scale not given: the % may be the effect or the level left; settings: route intraperitoneal
Rattus norvegicus [13] = experiment: Antipyretic activity in Sprague-Dawley rat assessed as decrease in yeast/mycobacterium butyricum-induced increase temperature at 2.5 mg/kg, ip; assay type: functional, organism-based; design: dose 2.5 mg/kg
Mus musculus [14] = experiment: Analgesic activity in CF1 mouse assessed as inhibition of acetic acid-induced pain measured for 10 mins at 2.5 mg/kg,ip administration 5 mins prior to test by […]; assay type: functional, organism-based; design: dose 2.5 mg/kg
Rattus norvegicus [15] = experiment: Antipyretic activity in Sprague-Dawley rat assessed as decrease in yeast/mycobacterium butyricum-induced increase temperature at 5 mg/kg, ip; assay type: functional, organism-based; design: dose 5 mg/kg
Mus musculus [16] = experiment: Analgesic activity in CF1 mouse assessed as inhibition of acetic acid-induced writhing reflex measured for 10 mins at 20 mg/kg,ip administration 5 mins prior to test by […]; assay type: functional, organism-based; design: dose 20 mg/kg
[17] = Acute toxicity in CF1 mouse; assay type: organism-based; settings: in vivo
Mus musculus [18] = experiment: Immunosuppressive activity in mouse splenic lymphocytes isolated from 0.1 mg, ip on days 2,3 and 4 treated CF1 mouse assessed as reduction in sheep red blood cell antigen-induced plaque-forming response (reference value: 100%); design: scale not given: the % may be the effect or the level left

Compound | inhibition in vivo at 20 mg/kg (Mus musculus [1]) [%] | Activity (Mus musculus [2]) [mg] | inhibition in vivo at 20 mg/kg (Mus musculus [3]) [%] | T/C (Mus musculus [4]) | Activity (Mus musculus [5]) [mL] | Survival (Mus musculus [6]) [days] | Activity (Mus musculus [7]) | Activity (Mus musculus [8]) | Activity (Mus musculus [9]) [mg] | inhibition in vivo at 10 mg/kg (Mus musculus [10]) [%] | Activity (Mus musculus [11]) | Activity (Mus musculus [12]) [%] | Activity (Rattus norvegicus [13]) | Activity (Mus musculus [14]) | Activity (Rattus norvegicus [15]) | inhibition (Mus musculus [16]) | LD50 [17] [µmol/kg] | Activity (Mus musculus [18]) [%]
CC(C)C[C@H](NC(=O)c1ccccc1)C(=O)OCC#N | 87.2 | 77 | 29 | 117 | 0.8 | 11.3 | Non-toxic |  |  |  |  |  |  |  |  |  |  | 
N#CCOC(=O)C(Cc1ccccc1)NC(=O)OCc1ccccc1 (configuration not stated) | 86 | 54 | 38 |  | 0.4 |  | Non-toxic | Active |  |  |  |  |  |  |  |  |  | 
N#CCOC(=O)CCCCCNC(=O)c1ccccc1 | 45.2 | 65 | 40 |  | 2.73 | 10.3 | Non-toxic | Active |  |  |  |  |  |  |  |  |  | 
Cc1ccc(S(=O)(=O)N[C@@H](Cc2ccccc2)C(=O)OCC#N)cc1 | 97 | 69 | 21 | 94 | 0.4 | 9.1 | Non-toxic |  |  |  |  |  |  |  |  |  |  | 
N#CCOC(=O)CCCNC(=O)c1ccccc1 | 43.1 | 68 | 37 | 104 | 2.78 | 10 | Non-toxic |  |  |  |  |  |  |  |  |  |  | 
N#CCOC(=O)[C@@H]1CCCN1C(=O)c1ccccc1 | 59.3 | 67 | 39 | 93 | 2.93 | 9 | Non-toxic |  |  |  |  |  |  |  |  |  |  | 
COc1ccc2c(c1)c(CC(=O)O)c(C)n2C(=O)c1ccc(Cl)cc1 [INDOMETHACIN] |  | 97 | 0 | 100 |  | 9.66 |  |  | 23 | 74 |  |  |  |  |  |  |  | 
N#CCOC(=O)[C@H](Cc1ccccc1)NC(=O)c1ccccc1 | 47 | 43 | 51 |  | 1.8 |  | Non-toxic |  |  |  |  |  |  |  |  |  |  | 
CCC(C)C(NC(=O)c1ccccc1)C(=O)OCC#N (configuration not stated) | 46.6 | 89 | 18 | 122 | 2.97 | 11.8 | Non-toxic |  |  |  |  |  |  |  |  |  |  | 
N#CCOC(=O)[C@H](Cc1ccccc1)NC(=O)OCc1ccccc1 | 99.9 | 39 | 55 | 68 | 0.2 | 6.6 | Non-toxic | Active |  |  | inactive | 86 | inactive | inactive | inactive | Active |  | 
C[C@H](NC(=O)c1ccccc1)C(=O)OCC#N | 98.2 | 56 | 49 | 101 | 0.1 | 9.8 | Non-toxic | Active |  |  |  |  |  |  |  |  |  | 
Sc1ncnc2nc[nH]c12 [MERCAPTOPURINE ANHYDROUS] | 99.6 |  |  |  | 0.7 |  |  | Active |  |  |  |  |  |  |  |  |  | 
N#CCOC(=O)CCNC(=O)c1ccccc1 | 11.6 | 75 | 31 |  | 4.96 |  | Non-toxic |  |  |  |  |  |  |  |  |  |  | 
Cc1ccc(S(=O)(=O)N[C@@H](Cc2ccccc2)C(=O)CCl)cc1 [TPCK] | 100 | 31 | 56 |  | 0.01 |  |  |  |  |  |  |  |  |  |  |  | 210 | 
N[C@@H](Cc1ccc(N(CCCl)CCCl)cc1)C(=O)O [MELPHALAN] |  |  |  |  |  |  |  |  |  |  |  | 100 |  |  |  |  |  | 51
N#CCOC(=O)[C@H](Cc1ccccc1)NC(=O)[C@H](Cc1ccccc1)NC(=O)OCc1ccccc1 | 43 | 61 | 30 |  | 2.1 |  | Non-toxic |  |  |  |  |  |  |  |  |  |  | 
N#CCOC(=O)[C@H](Cc1ccc(O)cc1)NC(=O)c1ccccc1 | 42.3 | 75 | 41 | 113 | 1.98 | 11.3 | Non-toxic |  |  |  |  |  |  |  |  |  |  | 
N#CCOC(=O)CCCCCNC(=O)OCc1ccccc1 | 54 | 63 | 28 |  | 1 |  | Non-toxic | Active |  |  |  |  |  |  |  |  |  | 
CC(NC(=O)c1ccccc1)C(=O)OCC#N (configuration not stated) | 43.3 | 87 | 25 | 100 | 2.91 | 9.7 | Non-toxic | Active |  |  |  |  |  |  |  |  |  | 
N#CCOC(=O)CNC(=O)c1ccccc1 | 40.2 | 55 | 50 | 109 | 2.85 | 10.5 | Non-toxic | Active |  |  |  |  |  |  |  |  |  | 
O=c1[nH]cc(F)c(=O)[nH]1 [FLUOROURACIL] |  |  |  | 186 |  | 18 |  |  |  |  |  |  |  |  |  |  |  | 
CC(=O)N[C@@H](Cc1ccccc1)C(=O)OCC#N | 16 | 49 | 44 |  | 3.9 |  | Non-toxic | Active |  |  |  |  |  |  |  |  |  | 
CC(C)C(NC(=O)c1ccccc1)C(=O)OCC#N (configuration not stated) | 99.9 | 82 | 24 | 109 | 0.07 | 10.5 | Non-toxic |  |  |  |  |  |  |  |  |  |  | 
N#CCOC(=O)CNC(=O)OCc1ccccc1 | 29 | 48 | 45 |  | 2.2 |  | Non-toxic | Active |  |  |  | 58 |  |  |  |  |  | 
